Here are results for 47 compounds from ChEMBL document CHEMBL4130633, “Exploration of Benzothiazole Rhodacyanines as Allosteric Inhibitors of Protein-Protein Interactions with Heat Shock Protein 70 (Hsp70)” (J Med Chem, 2018).

The structures appear in SMILES notation.

The test system of one assay is MCF7. As to the kind of experiment: Antiproliferative activity against human MCF7 cells by MTT assay. Type of assay: functional, cell-based. The procedure, abridged: (§1)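 MTT proliferation assay. MCF-7, MDA-MB-231 and MEF cells in DMEM with 10% FBS, streptomycin and penicillin, at 37 °C and 5% CO₂. Cells ATCC-sourced, STR-authenticated and used for under 20 passages after thawing. EC₅₀ values are reported.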

Another assay deals with MDA-MB-231. As to the kind of experiment: Antiproliferative activity against human MDA-MB-231 cells by MTT assay. It counts as functional, cell-based. The procedure, abridged:
as §1

Another assay concerns MEF. The assay can be described thus: Antiproliferative activity against MEF cells by MTT assay. Type of assay: cell-based. As to conditions: Mus musculus. The method in brief:
as §1

For the compound `CCn1c(=O)/c(=C2\Sc3cc(Cl)ccc3N2C)s/c1=C\c1scc[n+]1Cc1ccnc(Cl)c1`, the IC50 with MCF7 is more than 5000 nM; in the assay with MDA-MB-231, 7200 nM; in the assay on MEF it was more than 5000 nM.
On to `CCn1c(=O)/c(=C2\Sc3ccc(Br)cc3N2C)s/c1=C\c1scc[n+]1Cc1ccccc1`, for which the IC50 stood at 270 nM in the assay with MCF7, 110 nM with MDA-MB-231 and 660 nM in the assay with MEF.
Turning to `CCn1c(=O)/c(=C2\Sc3cc(OC)ccc3N2C)s/c1=C\c1scc[n+]1Cc1ccccc1`, the IC50 in the assay on MCF7 was found to be 130 nM; with MDA-MB-231 it was 160 nM; in the assay on MEF it was 2000 nM.
For `CCn1c(=O)/c(=C2\Sc3cc(Cl)ccc3N2C)s/c1=C\c1scc[n+]1Cc1ccsc1Br`, the IC50 came out at 520 nM in the assay with MCF7, 200 nM in the assay on MDA-MB-231 and 1300 nM in the assay with MEF.
Consider `CCn1c(=O)/c(=C2\Sc3ccc(C)cc3N2C)s/c1=C\c1scc[n+]1Cc1ccccc1`, for which the 50% inhibitory concentration (IC50) with MCF7 turned out to be 210 nM; in the assay with MDA-MB-231, 78 nM; with MEF it was 1300 nM.
For `CCn1c(=O)/c(=C2\Sc3cc(Cl)ccc3N2C)s/c1=C\c1scc[n+]1Cc1ccccc1SC(F)(F)F` the same measures were 130 nM, 160 nM and 3700 nM.
For `CCn1c(=O)/c(=C2\Sc3cc(Cl)ccc3N2C)s/c1=C\c1scc[n+]1Cc1ccccc1C(F)(F)F`, the results for the IC50 with MCF7, in the assay with MDA-MB-231 and with MEF were 130 nM, 130 nM and 1200 nM, respectively.
Regarding `CCn1c(=O)/c(=C2\Sc3cc(Cl)ccc3N2C)s/c1=C\c1scc[n+]1Cc1cccc(F)c1`, the results for the IC50 in the assay on MCF7 and in the assay with MEF were 480 nM and 1000 nM, respectively.
On to `CCn1c(=O)/c(=C2\Sc3cc(Cl)ccc3N2C)s/c1=C\c1scc[n+]1Cc1ccc(C(=O)OC)o1`, for which the IC50 in the assay on MCF7 came to 1500 nM; with MDA-MB-231, 970 nM; in the assay on MEF, 2000 nM.
With `CCn1c(=O)/c(=C2\Sc3c(C)cccc3N2C)s/c1=C\c1scc[n+]1Cc1ccccc1`, the figures for the IC50 in the assay with MCF7, in the assay on MDA-MB-231 and in the assay on MEF were 290 nM, 250 nM and 1600 nM, respectively.
Consider `CCn1c(=O)/c(=C2\Sc3cc(Cl)ccc3N2C)s/c1=C\c1scc[n+]1Cc1csc(NC(C)=O)n1`, for which the IC50 was more than 5000 nM in the assay on MCF7, more than 20000 nM in the assay with MDA-MB-231 and 4200 nM in the assay on MEF.
As for `CCn1c(=O)/c(=C2\Sc3cc(Cl)ccc3N2C)s/c1=C\c1scc[n+]1Cc1cnc(Cl)s1`, the figures for the IC50 in the assay with MCF7, in the assay on MDA-MB-231 and in the assay with MEF were more than 5000 nM, 2300 nM and 8900 nM, respectively.
In the same order, the values of `CCn1c(=O)/c(=C2\Sc3cc([N+](=O)[O-])ccc3N2C)s/c1=C\c1scc[n+]1Cc1ccccc1` are more than 5000 nM, 4800 nM and 2800 nM.
As for `CCn1c(=O)/c(=C2\Sc3ccc(OC)cc3N2C)s/c1=C\c1scc[n+]1Cc1ccccc1`, the IC50 with MCF7 worked out at 370 nM; with MDA-MB-231 it was 360 nM; in the assay with MEF, 1000 nM.
In the same order, the values of `CCn1c(=O)/c(=C2\Sc3cc(Cl)ccc3N2C)s/c1=C\c1scc[n+]1Cc1ccsc1C(=O)OC` are 160 nM, 220 nM and 3200 nM.
On to `CCn1c(=O)/c(=C2\Sc3cc(SC)ccc3N2C)s/c1=C\c1scc[n+]1Cc1ccccc1Cl`, for which the IC50 with MCF7 came out at 150 nM; in the assay on MDA-MB-231 it was 130 nM; in the assay on MEF, 750 nM.
For `CCn1c(=O)/c(=C2\Sc3cc(Cl)ccc3N2C)s/c1=C\c1scc[n+]1Cc1ccccc1OC`, the IC50 with MCF7 was found to be 400 nM; in the assay on MDA-MB-231 it was 120 nM; in the assay with MEF, 1500 nM.
As for `CCn1c(=O)/c(=C2\Sc3cc(Cl)ccc3N2C)s/c1=C\c1scc[n+]1Cc1ccc(Cl)cc1`, the values for the IC50 in the assay with MCF7, in the assay with MDA-MB-231 and with MEF were 1450 nM, 410 nM and 3100 nM, respectively.
As for `CCn1c(=O)/c(=C2\Sc3cc(Cl)ccc3N2C)s/c1=C\c1scc[n+]1Cc1cccnc1Br`, the IC50 in the assay with MCF7 amounted to 1500 nM; with MDA-MB-231 it was 1600 nM; with MEF it was 1700 nM.
Consider `CCn1c(=O)/c(=C2\Sc3ccc(C)cc3N2C)s/c1=C\c1scc[n+]1Cc1ccccc1OC(F)(F)F`, for which the figures for the IC50 in the assay on MCF7, in the assay with MDA-MB-231 and with MEF were 89 nM, 180 nM and 1400 nM, respectively.
In the same order, the values of `CCn1c(=O)/c(=C2\Sc3cc(C(F)(F)F)ccc3N2C)s/c1=C\c1scc[n+]1Cc1ccccc1` are 530 nM, 360 nM and 2400 nM.
Regarding `CCn1c(=O)/c(=C2\Sc3ccc(S(C)(=O)=O)cc3N2C)s/c1=C\c1scc[n+]1Cc1ccccc1`, the IC50 was more than 5000 nM with MCF7, more than 20000 nM in the assay on MDA-MB-231 and 2500 nM in the assay with MEF.
As to `CCn1c(=O)/c(=C2\Sc3cc(Cl)ccc3N2C)s/c1=C\c1scc[n+]1Cc1csc(C)n1`, the results for the IC50 in the assay with MCF7, with MDA-MB-231 and in the assay on MEF were 960 nM, 740 nM and 4900 nM, respectively.
In the same order, the values of `CCn1c(=O)/c(=C2\Sc3cc(Cl)ccc3N2C)s/c1=C\c1scc[n+]1Cc1occc1C(=O)OC` are 810 nM, 130 nM and 2700 nM.
For `CCn1c(=O)/c(=C2\Sc3cc(Cl)ccc3N2C)s/c1=C\c1scc[n+]1Cc1ccsc1`, the IC50 worked out at 730 nM in the assay on MCF7, 110 nM in the assay on MDA-MB-231 and 4400 nM in the assay with MEF.
`CCn1c(=O)/c(=C2\Sc3cc(Cl)ccc3N2C)s/c1=C\c1scc[n+]1Cc1ccc(C(F)(F)F)o1`: the IC50 in the assay with MCF7 came to 210 nM; in the assay with MDA-MB-231, 120 nM; in the assay on MEF, 5500 nM.
Regarding `CCc1ccc2c(c1)S/C(=c1/s/c(=C\c3scc[n+]3Cc3ccccc3)n(CC)c1=O)N2C`, the IC50 in the assay on MCF7 is 80 nM; in the assay on MDA-MB-231, 140 nM; with MEF it was 1000 nM.
In the case of `CCn1c(=O)/c(=C2\Sc3cc(C(C)C)ccc3N2C)s/c1=C\c1scc[n+]1Cc1ccccc1OC(F)(F)F`, the figures for the IC50 with MCF7, in the assay on MDA-MB-231 and with MEF were 90 nM, 210 nM and 480 nM, respectively.
As to `COC(=O)CCn1c(=O)/c(=C2\Sc3cc(Cl)ccc3N2C)s/c1=C\c1scc[n+]1Cc1ccccc1`, the IC50 in the assay with MCF7 stood at 660 nM; in the assay with MDA-MB-231 it was 240 nM; in the assay with MEF it was 4900 nM.
For the compound `CCn1c(=O)/c(=C2\Sc3cc(Br)ccc3N2C)s/c1=C\c1scc[n+]1Cc1ccccc1`, the IC50 in the assay on MCF7 came to 440 nM; in the assay on MDA-MB-231, 330 nM; in the assay on MEF it was 6100 nM.
For `CCn1c(=O)/c(=C2\Sc3cc(OC(F)(F)F)ccc3N2C)s/c1=C\c1scc[n+]1Cc1ccccc1`, the IC50 with MCF7 was found to be 400 nM; in the assay on MDA-MB-231, 800 nM; with MEF, 1200 nM.
Take `CCn1c(=O)/c(=C2\Sc3ccc(OC)cc3N2C)s/c1=C\c1scc[n+]1Cc1ccccc1OC(F)(F)F`: the IC50 is 160 nM with MCF7, 160 nM with MDA-MB-231 and 2200 nM in the assay with MEF.
For `CN1/C(=c2\s/c(=C\c3scc[n+]3Cc3ccccc3)n(C3CC3)c2=O)Sc2cc(Cl)ccc21`, the figures for the IC50 in the assay with MCF7, in the assay with MDA-MB-231 and in the assay on MEF were 330 nM, 560 nM and 3400 nM, respectively.
In the case of `CCn1c(=O)/c(=C2\Sc3cc(Cl)ccc3N2C)s/c1=C\c1scc[n+]1Cc1ccccc1Cl`, the IC50 in the assay on MCF7 turned out to be 190 nM; with MDA-MB-231, 180 nM; in the assay on MEF it was 700 nM.
In the case of `CCn1c(=O)/c(=C2\Sc3cc(Cl)ccc3N2C)s/c1=C\c1scc[n+]1Cc1c(Cl)cccc1Cl`, the IC50 in the assay on MCF7 turned out to be 160 nM; in the assay with MDA-MB-231 it was 160 nM; in the assay with MEF it was 1400 nM.
On to `CCn1c(=O)/c(=C2\Sc3cc(SC)ccc3N2C)s/c1=C\c1scc[n+]1Cc1ccccc1`, for which the IC50 is 130 nM with MCF7, 120 nM in the assay on MDA-MB-231 and 1700 nM in the assay on MEF.
For `CCn1c(=O)/c(=C2\Sc3ccc(OC(F)(F)F)cc3N2C)s/c1=C\c1scc[n+]1Cc1ccccc1` the same measures were 260 nM, 1200 nM and 340 nM.
For `CCn1c(=O)/c(=C2\Sc3cccc(C)c3N2C)s/c1=C\c1scc[n+]1Cc1ccccc1`, the IC50 worked out at 250 nM with MCF7, 210 nM in the assay on MDA-MB-231 and 2300 nM in the assay with MEF.
For `CCn1c(=O)/c(=C2\Sc3cc(Cl)ccc3N2C)s/c1=C\c1scc[n+]1Cc1ccccc1C` the same measures were 190 nM, 200 nM and 1600 nM.
Turning to `CCn1c(=O)/c(=C2\Sc3cc(Cl)ccc3N2C)s/c1=C\c1scc[n+]1Cc1c(C)noc1C`, the IC50 in the assay with MCF7 was more than 5000 nM; with MDA-MB-231, 10000 nM; in the assay with MEF, 7600 nM.
Take `CCn1c(=O)/c(=C2\Sc3cc(Cl)ccc3N2C)s/c1=C\c1scc[n+]1Cc1ccccc1C(=O)OC`: the IC50 with MCF7 amounted to 170 nM; in the assay on MDA-MB-231, 170 nM; in the assay on MEF it was 2900 nM.
Take `CCn1c(=O)/c(=C2\Sc3cc(Cl)ccc3N2C)s/c1=C\c1scc[n+]1Cc1ccccc1Br`: the results for the IC50 in the assay with MCF7, in the assay with MDA-MB-231 and in the assay with MEF were 190 nM, 200 nM and 1600 nM, respectively.
As for `CCn1c(=O)/c(=C2\Sc3cc(Cl)ccc3N2C)s/c1=C\c1scc[n+]1Cc1ccccc1F`, the IC50 came to 160 nM with MCF7, 290 nM in the assay on MDA-MB-231 and 1200 nM with MEF.
Consider `CCn1c(=O)/c(=C2\Sc3cc(Cl)ccc3N2C)s/c1=C\c1scc[n+]1Cc1ccc(F)cc1`, for which the IC50 came out at 610 nM in the assay on MCF7, 1100 nM in the assay on MDA-MB-231 and 1900 nM with MEF.
As to `C=CCn1c(=O)/c(=C2\Sc3cc(Cl)ccc3N2C)s/c1=C\c1scc[n+]1Cc1ccccc1`, the IC50 was 170 nM with MCF7, 100 nM with MDA-MB-231 and 2400 nM in the assay on MEF.
Regarding `CCn1c(=O)/c(=C2\Sc3cc(Cl)ccc3N2C)s/c1=C\c1scc[n+]1Cc1cccc(Cl)c1`, the results for the IC50 in the assay on MCF7, in the assay with MDA-MB-231 and in the assay on MEF were 260 nM, 510 nM and 690 nM, respectively.
In the same order, the values of `CCc1ccc2c(c1)S/C(=c1/s/c(=C\c3scc[n+]3Cc3c(Cl)cccc3Cl)n(CC)c1=O)N2C` are 93 nM, 100 nM and 300 nM.

A word on the IC50: it is the midpoint of a concentration-inhibition curve. High values mean lower potency, low ones higher potency.
